Screens as filed in PubChem.
A selection: hits, their analogues and other compounds. The true share with any hit is near 2%.
UCH37 DUB inh – blocks the human deubiquitinase UCH37 | Q9Y5K5 | purified proteasome/UCH37, Ub-AMC cleavage fluorescence | inhibition, % (concentration not given with the values) | 330,000 compounds, 0.33% hits;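 active = mean inhibition over replicate wells above about 20%, limit read from the data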;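 note: 0% = compound-free wells with enzyme and 100% = wells lacking proteasome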
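Reagent: Ub-AMC substrate; assay system: Proteasome-associated human UCH37 deubiquitinase; controls: no-proteasome and no-compound wells; read-out: % inhibition of Ub-AMC cleavage fluorescence; timing: 30 min preincubation with enzyme, 25 min cleavage at room temperature; signal: AMC fluorescence from Ub-AMC cleavage, excitation 355 nm, emission 460 nm; buffer or medium: Tris-HCl pH 7.4 plus ovalbumin, ATP-MgCl2, DTT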
CTSL1 counter – counter-screen for PFM18AAP inhibitors: inhibitors of F. hepatica cathepsin L1 | AID 1906 | recombinant F. hepatica cathepsin L1, Z-Leu-Arg-MCA fluorescence | 300,000 compounds, 0.49% hits | inhibition, % at 5.96 µM;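 active = inhibition above the mean of all tested compounds plus 3 SD, set per screening campaign, cut at about 17% in these data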;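 note: 0% = plate median of test compound wells and 100% = 1 µM Z-Phe-Ala-diazomethylketone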
GSTO1 inh – counter-screen for RBBP9 inhibitors: inhibitors of human GSTO1; recombinant GSTO1, activity-based probe fluorescence polarization; AID 1974; inhibition, % at 5.96 µM; 300,000 compounds, 1.1% hits;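 active = inhibition above the campaign mean inhibition plus 3 SD, cut at about 35% in these data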;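 note: 0% = GSTO1-1 with DMSO and 100% = wells lacking GSTO1-1 enzyme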
PP5 primary – PP5 (human) phosphatase inhibition. purified PP5c, OMFP substrate fluorescence. inhibition, % at 6.7 µM. 320,000 compounds, 0.18% hits. AID 1987;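 active = inhibition above the campaign's mean inhibition across all tested compounds plus 3 SD, cut at about 9.5% in these data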;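 note: 0% = DMSO only and 100% = 100 µM cantharidin control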
Target sequence (P53041 whole entry, looked up): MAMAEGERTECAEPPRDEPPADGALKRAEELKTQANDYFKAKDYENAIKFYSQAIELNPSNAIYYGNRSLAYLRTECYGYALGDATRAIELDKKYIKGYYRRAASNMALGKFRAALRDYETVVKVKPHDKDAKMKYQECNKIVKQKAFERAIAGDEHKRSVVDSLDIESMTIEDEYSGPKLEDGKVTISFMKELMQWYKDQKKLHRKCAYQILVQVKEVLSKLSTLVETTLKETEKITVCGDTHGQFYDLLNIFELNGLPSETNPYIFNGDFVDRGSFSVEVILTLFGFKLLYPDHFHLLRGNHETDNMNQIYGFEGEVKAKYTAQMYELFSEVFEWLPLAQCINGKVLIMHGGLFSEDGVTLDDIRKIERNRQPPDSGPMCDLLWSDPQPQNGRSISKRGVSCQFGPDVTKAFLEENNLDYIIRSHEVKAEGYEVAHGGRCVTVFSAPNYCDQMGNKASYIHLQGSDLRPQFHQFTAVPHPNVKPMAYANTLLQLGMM
Apaf1 inhib – inhibitors of human Apaf-1 apoptosome; O14727; AID 489030; 330,000 compounds, 0.71% hits; inhibition, % at 20 µM; reconstituted apoptosome caspase-3 activity, DEVD-Rh110 fluorescence; active = inhibition of at least 40% at 20 µM;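 note: plate controls were DMSO wells for no effect and DEVD-CHO caspase inhibitor wells for full effect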
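System – cell-free apoptosome with Apaf-1, procaspase-3 and caspase-9 · Buffer or medium – pH 7.5 Hepes buffer with CHAPS, BSA, DTT · Also added – cytochrome c with DEVD-Rh110 · Times – 30 min compound preincubation, 50 min activation, room temperature · Technique – Rh110 fluorescence intensity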
PAD4 FP inh – inhibitors of human PAD4; inhibition, % at 6.36 µM; recombinant PAD4, RCA probe fluorescence polarization; 330,000 compounds, 0.41% hits; AID 485272;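 active = percent inhibition above a cutoff equal to the mean of all tested compounds plus 3 SD, cut at about 15% in these data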;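 note: 0% = PAD4 with RCA probe and DMSO and 100% = probe without PAD4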
* marks the source's active call; other numbers are inactive results; / = no result shown.

SMILES	UCH37 DUB inh	CTSL1 counter	GSTO1 inh	PP5 primary	Apaf1 inhib	PAD4 FP inh
CN(C)c1ccc(C=NNc2ccccn2)cc1	-15	/	/	/	/	/
Cc1noc(C(=O)Nc2ccc3c(c2)OCO3)c1Cl	8	1	7	2	1	-1
COC(=O)C(=NNc1ccccc1)Sc1nnc(-c2ccc(OC)cc2)n1C	7	/	/	/	/	/
O=C(NN=Cc1cc([N+](=O)[O-])ccc1O)c1ccncc1	13	/	/	/	/	/
O=C(O)c1ccc(S(=O)(=O)Nc2ccc(O)c(Sc3nc4ccccc4s3)c2)cc1	3	8	55*	1	2	3
COc1ccc(Cl)cc1C(=O)OCC(=O)N(C)CC(=O)Nc1ccc(F)cc1	3	0	-3	-1	5	-3
Oc1oc(-c2ccc(Br)cc2)nc1/C=N/c1ccccn1	/	23*	4	1	-8	-6
Cc1nnc(NC(=O)CSc2nc3ccccc3o2)s1	2	-2	37*	1	-14	3
Cc1ccc(S(=O)(=O)CNC(=S)c2cccc(Cl)c2)cc1	3	11	38*	0	11	2
NC(=O)c1cc([N+](=O)[O-])ccc1N1CCCCC1	10	-2	3	1	3	1
CCOc1ccc(C=NOCC(=O)Nc2ccc(OCc3ccccc3)cc2)cc1OC	-2	/	/	/	/	/
CCN(Cc1ccc(OC)c(F)c1)C(=O)C1CCCO1 (configuration not stated)	2	-2	-2	0	6	1
NC(=O)/C(=C/c1ccco1)NC(=O)/C=C/c1ccccc1	8	5	15	3	0	-4
NC(=S)N/N=C/c1cc([N+](=O)[O-])ccc1OCCOc1ccccc1	/	81*	9	0	-13	2
C#CCOCCOCCOCCNc1nc(N2CCN(C(=O)CCCCCCCCCCNC(=O)[C@H]([C@@H](C)CC)n3cc(CCCCN=C(N)N)nn3)CC2)nc(N2CCN(C(=O)CCCCCCCCCCNC(=O)[C@H](CO)n3cc(CCCCCN)nn3)CC2)n1	5	3	-7	12*	85*	-45
C#Cc1ccc([C@@H]2C=C(C(=O)N3CCOCC3)O[C@H](OCC)[C@H]2CCCO)cc1	27*	-1	-5	3	4	0
CC(C)(C)S(=O)(=O)N1C[C@H]2CC/C=C\C/C(c3ccccc3)=C\2[C@@H]1CCO	25*	/	/	/	/	/
O=C(O)CCc1ccc(-c2ccccc2)n1-c1cccc(C(=O)O)c1	-1	1	8	1	6	1
O=C(c1ccccc1)N1CCN(C(=O)c2cc3ccccc3o2)CC1	27*	3	9	-1	2	2
COc1ccc(NC(=O)CC(C)=NNC(=O)COc2ccc(OC)cc2)cc1	0	/	/	/	/	/
COc1ccc(CCn2c(Br)nc3c2c(=O)[nH]c(=O)n3C)cc1	0	0	8	3	-3	-13
Cc1occc1-c1nnc(SCC(=O)c2ccc(F)cc2)o1	4	2	36*	3	16	2
O=C(Nc1ccc2cn[nH]c2c1)c1c(Cl)cccc1Cl	2	-3	20	3	9	0
CCCCC1=CC2=CC(=O)C(C)(OC(=O)c3cnc4ccccc4n3)C(=O)C2=CO1 (configuration not stated)	/	-3	29	5	3	31*
CC(C)Nc1nc(C#N)nc(NC(C)C)n1	2	57*	10	3	-4	0
SMILES	UCH37 DUB inh	CTSL1 counter	GSTO1 inh	PP5 primary	Apaf1 inhib	PAD4 FP inh
CC(=O)N/N=C/c1c(C)[nH]n(-c2ccccc2)c1=O	/	-1	25	4	1	-13
CCC(=O)NC(c1cccs1)c1cc([N+](=O)[O-])c2cccnc2c1O (configuration not stated)	20*	0	-2	3	30	0
CCCCCC#CCC#CCC#CCC#CCCCC(=O)O	/	-1	29	3	41*	-3
COc1ccc(C(C[N+](=O)[O-])c2c(C)cc3ccccn23)cc1 (configuration not stated)	3	-1	16	3	12	3
N#C/C(=C(/O)CSc1ccccc1C(=O)O)c1nc2ccccc2s1	21*	5	26	0	25	2
Cc1onc(-c2ccccc2Cl)c1C(=O)NCc1cccnc1	-1	-4	4	5	-5	5
Cc1c(C(=O)NN=Cc2ccccc2)sc(=S)n1C	4	/	/	/	/	/
C#CCOCCOCCOCCNc1nc(N2CCN(C(=O)CCCCCCCCCCNC(=O)[C@H]([C@@H](C)CC)n3cc(CCCCN=C(N)N)nn3)CC2)nc(N2CCN(C(=O)CCCCCCCCCCNC(=O)[C@H]([C@@H](C)CC)n3cc(CCCCN=C(N)N)nn3)CC2)n1	/	1	-5	9	41*	-25
S=C(N/N=C/c1ccc(Cl)cc1)N1CCOCC1	/	19*	5	1	-8	-2
CCn1c2ccccc2c2cc(NC(=O)COC(=O)c3ccc(NC(=O)CC#N)cc3)ccc21	1	5	36*	0	23	-13
COc1ccc(Cc2nc3ccccc3n2CC(=O)NN=Cc2ccccc2)cc1OC	1	/	/	/	/	/
O=C(NCc1ccco1)/C(=C/c1ccco1)NC(=O)c1ccc(Br)o1	2	17*	-1	-1	9	-3
CCN1CCN(CCCNC(=O)C2CCCN(c3nnc(-n4cccc4)s3)C2)CC1 (configuration not stated)	23*	-5	3	0	14	0
O=C(CNC(=O)c1ccccc1F)OC(C(=O)Nc1cc(C(F)(F)F)ccc1Cl)c1ccccc1 (configuration not stated)	0	25*	-7	4	12	-1
Cc1cc(C(=O)COc2cccnc2[N+](=O)[O-])c(C)n1Cc1cccs1	4	-4	13	9.9*	-14	-3
O=C(COc1ccc(Cl)cc1)NCCCNC(=O)c1cccnc1	-1	17*	2	-1	4	-1
CCN(CC)C(=O)Cn1cc(C(=O)C(=O)N2CCN(c3ccccc3)CC2)c2ccccc21	4	-7	-1	0	11	2
O=C(Nc1ccccc1)N1CCC(n2c(=O)[nH]c3ccccc32)CC1	3	7	-1	0	6	-5
CCn1cc(CCC(=O)O)c(C)n1	2	2	10	-2	-11	4
CN1c2ccccc2N(C)C1(C)c1cccc2ccccc12	5	1	26	2	19	-1
O=C(NN=Cc1cccc([N+](=O)[O-])c1)c1ccc(Br)cc1	0	/	/	/	/	/
O=C(Nc1ccc(Oc2ccccc2)cc1)C1CCN(c2c3c(nc4ncnn24)CCC3)CC1	3	5	-4	1	41*	2
O=C(CCl)Nc1ccc(Oc2cnc3ccccc3n2)cc1	1	23*	86*	0	-1	1
CC1(C)CC(O)CC(C)(C)N1CC(O)COCCOc1ccc(Br)cc1 (configuration not stated)	1	-2	35*	1	2	2
COC(=O)c1[nH]c(=O)c2ccccc2c1OCc1ccccc1	4	-1	-3	1	7	-3
COCCn1c(-c2cccs2)csc1=Nc1cccnc1	2	19*	-5	-1	3	-3
CC(=NNc1ccnc2cc(Cl)ccc12)c1ccc(N)cc1	0	/	/	/	/	/
CSc1nc(NCCOCCO)c2sc3nc(-c4ccco4)c4c(c3c2n1)CCC4	-32	17*	21	1	26	-8
